Activity calls are given as the source filed them. The calls are words filed in the database; no cut-off is given here.
Columns and labels:
Homo sapiens = species on record: Homo sapiens; assay: Agonist activity at human full length Flag-tagged RXR/His-tagged VDR assessed as ability to recruit coactivator DRIP205 up to 500 uM by Alphascreen assay
In short: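 AlphaScreen proximity assay of the RXR–VDR complex run in agonist mode, i.e. without any added VDR agonist. Read-out is the proximity signal produced when coactivator peptide DRIP205 is recruited to the VDR–RXR complex. Fragments were tested at concentrations up to 500 µM.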

[1] = Antagonist activity at human full length Flag-tagged RXR/His-tagged VDR by Alphascreen assay
In short: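 Antagonist-mode AlphaScreen assay: a non-secosteroidal VDR agonist was added to form the VDR/RXR/DRIP205 complex. Fragments were then added at 10 doses spanning 0.025–500 µM. Dissociation of the complex was quantified as loss of proximity signal on a multilabel reader, and dose–response curves were fitted.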

| Activity (Homo sapiens) | IC50 [1] [µM] | SMILES |
| --- | --- | --- |
| inactive | 6.98 | O=C1CCCC=C(Cl)N1c1ccccc1 |
| inactive | 1.3 | OC(c1ccc(-c2cccs2)cc1)(C(F)(F)F)C(F)(F)F |
| inactive | 440 | O=C1CC=C(c2ccccc2)O1 |
| inactive | 20 | CCC1CCCCN1CC(=O)c1cccs1 (stereo unspecified) |
| inactive | 6.83 | Oc1csc2ccccc12 |
| inactive | 67.1 | Oc1cc(-c2ccc(Cl)cc2)no1 |
| inactive | 5.37 | Nc1ccc2c(c1)N=C(O)CN2 |
| inactive | 2.77 | O=C(O)C1CSC=C(c2ccccc2)N1 (stereo unspecified) |
| inactive | 1.01 | CCn1c(O)cc(C)cc1=O |
| inactive | 0.194 | Cn1c(=O)c2nc(-c3cccc(O)c3O)nnc2n(C)c1=O |
| inactive | 43.2 | Oc1cnn(-c2ccccc2)c1Cl |
| inactive | 14.2 | Oc1coc(-c2ccccc2)c1 |
| inactive | 16.7 | O=C(O)/C=C(/c1ccccc1)c1cccs1 |

Source: ChEMBL document CHEMBL3352778, “HDX reveals unique fragment ligands for the vitamin D receptor” (Bioorg Med Chem Lett, 2014)
